Active and inactive are the calls of the source.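 Rule for the calls: active = inhibition of 30% or more at any tested concentration; inactive = the rest.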
Molecular target: Aspartyl aminopeptidase (Homo sapiens) (UniProt Q9ULA0)
Test: hM18AAP inhibitors, dose response, selectivity assay for PFM18AAP inhibitor project, biochemical, QFRET, H-Glu-NHMec substrate, set 3 (AID 624174)
Conditions: purified recombinant hM18AAP, H-Glu-NHMec fluorescence; for inhibition: at 100 µM (top of the series)
Outline: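 Test system: Purified recombinant human M18 aspartyl aminopeptidase (hM18AAP) | Quantity: hM18AAP enzyme at 5 µg/mL final | Medium: Tris pH 7.5, CoCl2, DMSO | Reagent: Fluorogenic substrate H-Glu-NHMec at 0.1 mM final | Timing: 90 min reaction, room temperature | Measured by: NHMec fluorescence at 370/460 nm | Read-out: % inhibition and IC50 from logistic fit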

SMILES | IC50 [µM] | inhibition
Cc1cccc2c(NCCc3ccc(O)c(O)c3)ccnc12 | 12.7 | 
Oc1ccc(CCCNc2c3c(nc4ccccc24)CCCC3)cc1O | 9.5 | 
Oc1ccc(CCNc2ccnc3cc(Cl)ccc23)cc1O | 13.6 | 
Oc1ccc(C2CCCN(c3ccnc4ccccc34)C2)cc1O (centres undefined) | 5.59 | 
Oc1cccc(CCNc2ccnc3ccccc23)c1O | 11.6 | 
CN(CCCc1ccc(O)c(O)c1)c1c2ccccc2nc2ccccc12 |  | inactive
CC(Cc1ccc(O)c(O)c1)Nc1ccnc2ccccc12 (centres undefined) | 14.4 | 
CN(CCc1ccc(O)c(O)c1)c1c2ccccc2nc2ccccc12 |  | inactive
Oc1ccc(C2CCN(c3ccnc4ccccc34)CC2)cc1O | 4.68 | 
CN(CCc1ccc(O)c(O)c1)c1ncnc2ccccc12 | 6.74 | 
Clc1c2c(nc3ccccc13)CCCC2 |  | inactive
CC(C)(CNc1ccnc2ccccc12)c1ccc(O)c(O)c1 | 35 | 
COc1cc(Br)c(CCNc2c3ccccc3nc3ccccc23)cc1OC |  | inactive
Nc1c2ccccc2nc2ccccc12 |  | inactive
Oc1ccc(CCNc2ccnc3c(F)cccc23)cc1O | 8.36 | 
Oc1ccc(C2CCN(c3ccnc4ccccc34)C2)cc1O (centres undefined) | 5.59 | 
COc1cc(Br)c(CCNc2c3c(nc4ccccc24)CCCC3)cc1OC |  | inactive
CCN(CCc1ccc(O)c(O)c1)c1c2ccccc2nc2ccccc12 |  | inactive

Results, then the molecule that gave them:

IC50 [µM] | inhibition | SMILES
 | inactive | COc1ccc(C2CCN(c3ccnc4ccccc34)CC2)cc1OC
10.5 |  | Cc1cccc2c(N(C)CCc3ccc(O)c(O)c3)ccnc12
 | inactive | COc1ccc(CCCNc2c3c(nc4ccccc24)CCCC3)cc1OC
9.75 |  | Cc1cc(N(C)CCc2ccc(O)c(O)c2)c2ccccc2n1
 | inactive | COc1ccc(CCN(C)c2cc(C)nc3ccccc23)cc1OC
 | inactive | COc1ccc(CCCN(C)c2c3ccccc3nc3ccccc23)cc1OC
 | inactive | COc1ccc(CCNc2ccnc3cc(Cl)ccc23)cc1OC
 | inactive | COc1ccc(CCNc2ccnc3c(F)cccc23)cc1OC
 | inactive | CCN(CCc1ccc(OC)c(OC)c1)c1c2ccccc2nc2ccccc12
 | inactive | COc1ccc(CCNc2ncnc3ccccc23)cc1OC
 | inactive | COc1ccc(CCN(C)c2c3ccccc3nc3ccccc23)cc1OC
 | inactive | COc1ccc(CCNc2cc(C)nc3ccccc23)cc1OC
 | inactive | CCOc1ccc2nccc(N(C)CCc3ccc(OC)c(OC)c3)c2c1
 | inactive | COc1ccc(CCNc2c3c(nc4ccc(C)cc24)CCCC3)cc1OC
7.67 |  | CN(CCc1ccc(O)c(O)c1)c1ccnc2cc(Cl)ccc12
 | inactive | COc1ccc(CCN(C)c2ccnc3c(C)cccc23)cc1OC
7.92 |  | CN(CCc1ccc(O)c(O)c1)c1ccnc2c(F)cccc12
 | inactive | CCOc1ccc2nccc(NCCc3ccc(OC)c(OC)c3)c2c1
 | inactive | COc1cc(Br)c(CCNc2ccnc3ccccc23)cc1OC
 | inactive | COc1ccc(CCNC(=O)c2cc(C)ccc2N)cc1OC
 | inactive | COc1ccc(CCN(C)c2ccnc3c(F)cccc23)cc1OC
 | inactive | COc1ccc(C2CCN(c3ccnc4ccccc34)C2)cc1OC (centres undefined)
9.65 |  | CN(CCCc1ccc(O)c(O)c1)c1ccnc2ccccc12
 | inactive | COc1ccc(CCN(C)c2ncnc3ccccc23)cc1OC
 | inactive | COc1ccc(CCNc2ccnc3c(C)cccc23)cc1OC
 | inactive | COc1ccc(CCN(C)c2ccnc3cc(Cl)ccc23)cc1OC

Source: PubChem BioAssay AID624174 (Southern Research Specialized Biocontainment Screening …, 2012)
